Test results as given in PubChem BioAssay.
Calls of active or inactive are those of the source.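 How the source made its calls, unless noted: active means current rise at least 3 SD above the untreated control mean in each of two repeat wells; inactive means the rest.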

molecular target: Potassium voltage-gated channel subfamily KQT member 2 (Rattus norvegicus) (UniProt O88943); test: KCNQ2 thallium flux enhancement – KCNQ2-CHO-K1 cells, selectivity assay for KCNQ1 potentiator project (AID 493009;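 active means mean duplicate potentiation above the buffer control mean plus 5 SD of buffer wells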;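 further: assay conditions were tuned for KCNQ1 rather than KCNQ2 modulators; signal is max minus min fluorescence divided by baseline after thallium stimulus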); details: FluxOR thallium flux fluorescence, at 10 µM; active compounds read high, scaled: buffer 0, activator control 100
Sequence (O88943 whole entry, looked up): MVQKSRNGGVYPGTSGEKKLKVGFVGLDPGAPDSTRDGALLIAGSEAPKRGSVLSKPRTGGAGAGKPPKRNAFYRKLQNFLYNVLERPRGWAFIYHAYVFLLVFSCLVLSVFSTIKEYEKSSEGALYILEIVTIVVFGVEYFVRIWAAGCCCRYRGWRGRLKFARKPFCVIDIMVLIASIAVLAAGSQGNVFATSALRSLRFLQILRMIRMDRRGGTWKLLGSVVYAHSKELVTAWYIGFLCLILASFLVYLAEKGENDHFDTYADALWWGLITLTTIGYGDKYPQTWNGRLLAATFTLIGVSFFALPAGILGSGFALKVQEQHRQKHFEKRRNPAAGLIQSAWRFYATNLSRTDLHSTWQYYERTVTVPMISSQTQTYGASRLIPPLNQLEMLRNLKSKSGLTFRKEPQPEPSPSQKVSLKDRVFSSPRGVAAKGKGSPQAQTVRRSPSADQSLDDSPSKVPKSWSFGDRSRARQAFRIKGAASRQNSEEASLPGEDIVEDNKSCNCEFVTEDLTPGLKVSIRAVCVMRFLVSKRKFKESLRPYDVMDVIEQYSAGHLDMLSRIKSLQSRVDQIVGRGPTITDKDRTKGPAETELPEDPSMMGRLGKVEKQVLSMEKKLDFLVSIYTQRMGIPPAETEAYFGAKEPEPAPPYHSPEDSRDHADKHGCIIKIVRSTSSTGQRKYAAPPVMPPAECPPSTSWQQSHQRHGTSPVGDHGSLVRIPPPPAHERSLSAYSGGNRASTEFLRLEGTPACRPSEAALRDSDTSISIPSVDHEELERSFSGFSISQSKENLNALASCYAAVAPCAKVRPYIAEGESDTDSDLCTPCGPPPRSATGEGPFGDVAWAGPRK

Row | SMILES | outcome | potentiation
1 | CCCc1nc2oc3c(NCCCN(C)C)ncnc3c2c2c1CCCC2 | inactive | –
2 | COc1ccc(NS(=O)(=O)c2ccc3ccccc3c2)c2ncccc12 | – | 172% (active)
3 | CN(C)S(=O)(=O)N1CCC(CCCC2CCN(S(=O)(=O)N(C)C)CC2)CC1 | – | 288% (active)
4 | COc1cc(C2(c3ccc(O)c(OC)c3)C(=O)Nc3c(C)cc(Br)cc32)ccc1O | inactive | –
5 | CCCCCCCCCC[n+]1cccc2c3ccccc3ccc21 | – | 194% (active)
6 | Cc1nn(-c2cc(C(F)(F)F)ccc2Cl)c2nc(C(Cl)(Cl)Cl)[nH]c(=O)c12 | – | 218% (active)
7 | CN(C)CCCN(C(=O)CCc1ccccc1)c1nc2ccc(F)cc2s1 | inactive | –
8 | Cc1ccc(C(=O)O)cc1N=Cc1cc(Br)cc(Br)c1O | – | 192% (active)
9 | CC(C)NS(=O)(=O)c1ccc(NC(=O)C(C)Oc2ccc(C(=O)c3ccccc3)cc2)cc1 (stereo unspecified) | inactive | –
10 | O=C1C=CC(=O)N1CCNc1ncc(C(F)(F)F)cc1Cl | inactive | –
11 | Cc1ccc2c(c1)C1CN(C)CCC1N2C(=S)NC(=O)c1ccc(Br)cc1 (stereo unspecified) | – | 200% (active)
12 | CCCCN(CC)CCCNC(=O)c1cc2cc3ccc(C)cc3nc2o1 | inactive | –
13 | COc1cc(NC(=O)CSc2ncnc3sc4c(c23)CCC(C)C4)c(C(=O)O)cc1OC (stereo unspecified) | – | 506% (active)
14 | CN(CCCNC(=O)CCCOc1cc(=O)n(C)c2ccccc12)Cc1ccccc1 | inactive | –
15 | Cc1cc(C)c2c(=O)n(CC(=O)Nc3cccc(Cl)c3C)sc2n1 | inactive | –
16 | O=C(Nc1ccnn1C1CCN(Cc2cc3ccccc3[nH]2)CC1)C1CCOC1 (stereo unspecified) | – | 180% (active)
17 | O=C(O)CCCN1C(=O)/C(=C\c2ccc(-c3nc4ccccc4s3)o2)SC1=S | inactive | –
18 | CCN(CC)c1ncnc2sc3c(c12)CCC3 | inactive | –

molecular target: Potassium voltage-gated channel subfamily KQT member 1 (Homo sapiens) (UniProt P51787); test: KCNQ1 activators by electrophysiology – IonWorks patch clamp, KCNQ1-CHO cells, orthogonal assay for KCNQ1 potentiator project, confirmation (AID 493184); details: automated patch clamp current, at 10 µM; active compounds read high
Sequence (P51787 whole entry, looked up): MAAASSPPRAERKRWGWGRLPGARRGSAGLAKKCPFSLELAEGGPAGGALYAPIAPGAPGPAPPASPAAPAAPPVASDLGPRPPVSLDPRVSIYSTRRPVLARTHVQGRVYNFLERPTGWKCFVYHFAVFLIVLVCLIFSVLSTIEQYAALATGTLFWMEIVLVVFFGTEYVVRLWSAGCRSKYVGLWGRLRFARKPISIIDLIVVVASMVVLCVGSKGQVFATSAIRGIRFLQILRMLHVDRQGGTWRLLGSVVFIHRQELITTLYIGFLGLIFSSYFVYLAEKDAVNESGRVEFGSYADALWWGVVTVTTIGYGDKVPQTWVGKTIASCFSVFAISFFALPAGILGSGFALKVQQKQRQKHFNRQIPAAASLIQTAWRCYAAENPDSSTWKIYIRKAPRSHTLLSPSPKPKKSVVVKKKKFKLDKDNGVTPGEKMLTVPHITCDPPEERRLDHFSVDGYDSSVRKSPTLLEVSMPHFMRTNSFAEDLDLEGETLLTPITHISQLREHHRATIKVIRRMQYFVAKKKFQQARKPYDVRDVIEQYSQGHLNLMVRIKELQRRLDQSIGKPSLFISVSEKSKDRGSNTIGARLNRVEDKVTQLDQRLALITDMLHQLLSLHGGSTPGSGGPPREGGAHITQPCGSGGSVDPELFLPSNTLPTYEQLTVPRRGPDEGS
In short: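 Material: KCNQ1-expressing CHO cells; doses: 10 µM final, single point; probe or stimulus: voltage step from -90 mV holding to +40 mV, 2,000 ms; signal: automated voltage clamp, amphotericin B perforated patch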

Row | SMILES | outcome
19 | CCCc1nc2oc3c(NCCCN(C)C)ncnc3c2c2c1CCCC2 | inactive
20 | COc1ccc(NS(=O)(=O)c2ccc3ccccc3c2)c2ncccc12 | inactive
21 | CN(C)S(=O)(=O)N1CCC(CCCC2CCN(S(=O)(=O)N(C)C)CC2)CC1 | inactive
22 | COc1cc(C2(c3ccc(O)c(OC)c3)C(=O)Nc3c(C)cc(Br)cc32)ccc1O | inactive
23 | CCCCCCCCCC[n+]1cccc2c3ccccc3ccc21 | inactive
24 | Cc1nn(-c2cc(C(F)(F)F)ccc2Cl)c2nc(C(Cl)(Cl)Cl)[nH]c(=O)c12 | inactive
25 | CN(C)CCCN(C(=O)CCc1ccccc1)c1nc2ccc(F)cc2s1 | inactive
26 | Cc1ccc(C(=O)O)cc1N=Cc1cc(Br)cc(Br)c1O | inactive
27 | CC(C)NS(=O)(=O)c1ccc(NC(=O)C(C)Oc2ccc(C(=O)c3ccccc3)cc2)cc1 (stereo unspecified) | inactive
28 | O=C1C=CC(=O)N1CCNc1ncc(C(F)(F)F)cc1Cl | inactive
29 | Cc1ccc2c(c1)C1CN(C)CCC1N2C(=S)NC(=O)c1ccc(Br)cc1 (stereo unspecified) | inactive
30 | CCCCN(CC)CCCNC(=O)c1cc2cc3ccc(C)cc3nc2o1 | inactive
31 | COc1cc(NC(=O)CSc2ncnc3sc4c(c23)CCC(C)C4)c(C(=O)O)cc1OC (stereo unspecified) | inactive
32 | CN(CCCNC(=O)CCCOc1cc(=O)n(C)c2ccccc12)Cc1ccccc1 | inactive
33 | Cc1cc(C)c2c(=O)n(CC(=O)Nc3cccc(Cl)c3C)sc2n1 | inactive
34 | O=C(Nc1ccnn1C1CCN(Cc2cc3ccccc3[nH]2)CC1)C1CCOC1 (stereo unspecified) | inactive
35 | O=C(O)CCCN1C(=O)/C(=C\c2ccc(-c3nc4ccccc4s3)o2)SC1=S | inactive
36 | CCN(CC)c1ncnc2sc3c(c12)CCC3 | inactive
